Data as given in ChEMBL document CHEMBL3232947, “Inhibitory effect of turmeric curcuminoids on FLT3 expression and cell cycle arrest in the FLT3-overexpressing EoL-1 leukemic cell line” (J Nat Prod, 2014).

Legend:
EOL1 [1] = test: Reduction in Flt3 protein level in human EOL-1 cells at 15 uM after 48 hrs by Western blot analysis; format: functional; conditions: EOL1, 48 h
How it was run: (§1)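 Treated EoL-1 lysed in RIPA buffer, protein by Folin-Lowry, resolved on 12% SDS-PAGE; probed with rabbit polyclonal anti-FLT3 or anti-STAT5A (1:500) and anti-GAPDH (1:1000), HRP anti-rabbit secondary, chemiluminescence. Band intensities normalized to GAPDH and compared with vehicle control; mean ± SEM, three independent experiments.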

EOL1 [2] = test: Reduction in Flt3 protein level in human EOL-1 cells at 15 uM after 24 hrs by Western blot analysis; format: functional; conditions: EOL1, 24 h; how it was run: as §1
[3] = Cytotoxicity against human EOL-1 cells after 48 hrs by MTT assay; format: functional, cell-based; conditions: EOL1, 48 h
How it was run: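 Cells seeded at 5.0 × 10^4/well, preincubated 24 h at 37 °C, then exposed to 1.56–50 μM for 48 h (0.1% DMSO vehicle); MTT 4 h at 37 °C, formazan dissolved in DMSO, A578 (ref 630 nm). IC50 = lowest concentration giving 50% growth reduction vs vehicle; mean ± SEM, three independent experiments in triplicate.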

EOL1 [4] = test: Reduction in STAT5A protein level in human EOL-1 cells after 12 hrs by Western blot analysis; format: functional, cell-based; how it was run: as §1
EOL1 [5] = test: Reduction in STAT5A protein level in human EOL-1 cells at 5 uM after 12 hrs by Western blot analysis; format: functional; conditions: EOL1, 12 h; how it was run: as §1
EOL1 [6] = test: Reduction in STAT5A protein level in human EOL-1 cells at 3 uM after 12 hrs by Western blot analysis; format: functional; conditions: EOL1, 12 h; how it was run: as §1
EOL1 [7] = test: Reduction in Flt3 protein level in human EOL-1 cells at 3 uM after 12 hrs by Western blot analysis; format: functional; conditions: EOL1, 12 h; how it was run: as §1
EOL1 [8] = test: Reduction in Flt3 protein level in human EOL-1 cells at 4 uM after 12 hrs by Western blot analysis; format: functional; conditions: EOL1, 12 h; how it was run: as §1
[9] = Cell cycle arrest in human EOL-1 cells assessed as accumulation at G0/G1 phase at 5 uM after 12 hrs by flow cytometry (reference value: 54 %); format: functional, cell-based; conditions: EOL1
[10] = Cell cycle arrest in human EOL-1 cells assessed as accumulation at G0/G1 phase at 4 uM after 24 hrs by flow cytometry (reference value: 54 %); format: functional, cell-based; conditions: EOL1
EOL1 [11] = test: Reduction in Flt3 protein level in human EOL-1 cells at 4 uM after 48 hrs by Western blot analysis; format: functional; conditions: EOL1, 48 h; how it was run: as §1
[12] = Antiproliferative activity against human EOL-1 cells at 3 uM after 12 hrs by trypan blue exclusion assay; format: functional, EOL1
How it was run: (§2)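 EoL-1 cells (RPMI-1640, 10% fetal calf serum, L-glutamine, penicillin/streptomycin) exposed 12 h; viable counts by trypan blue exclusion over time; growth rate (cells/h) taken as slope of cell number vs incubation time, compared with vehicle-control growth rate.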

EOL1 [13] = test: Reduction in STAT5A protein level in human EOL-1 cells at 4 uM after 12 hrs by Western blot analysis; format: functional; conditions: EOL1, 12 h; how it was run: as §1
EOL1 [14] = test: Reduction in Flt3 protein level in human EOL-1 cells at 4 uM after 24 hrs by Western blot analysis; format: functional; conditions: EOL1, 24 h; how it was run: as §1
[15] = Antiproliferative activity against human EOL-1 cells at 5 uM after 12 hrs by trypan blue exclusion assay; format: functional, EOL1; how it was run: as §2
[16] = Cell cycle arrest in human EOL-1 cells assessed as accumulation at G0/G1 phase after 12 hrs by flow cytometry relative to control; conditions: EOL1
[17] = Cell cycle arrest in human EOL-1 cells assessed as accumulation at G0/G1 phase at 4 uM after 12 hrs by flow cytometry (reference value: 54 %); format: functional, cell-based; conditions: EOL1
EOL1 [18] = test: Reduction in Flt3 protein level in human EOL-1 cells at 5 uM after 12 hrs by Western blot analysis; format: functional; conditions: EOL1, 12 h; how it was run: as §1
[19] = Cell cycle arrest in human EOL-1 cells assessed as accumulation at G0/G1 phase at 4 uM after 48 hrs by flow cytometry (reference value: 54 %); format: functional, cell-based; conditions: EOL1
[20] = Cell cycle arrest in human EOL-1 cells assessed as accumulation at G0/G1 phase at 3 uM after 12 hrs by flow cytometry (reference value: 54 %); format: functional, cell-based; conditions: EOL1
EOL1 [21] = test: Reduction in Flt3 protein level in human EOL-1 cells after 12 hrs by Western blot analysis; format: functional, cell-based; how it was run: as §1
[22] = Antiproliferative activity against human EOL-1 cells at 4 uM after 12 hrs by trypan blue exclusion assay; format: functional, EOL1; how it was run: as §2
EOL1 [23] = test: Reduction in Flt3 protein level in human EOL-1 cells at 10 uM after 12 hrs by Western blot analysis; format: functional; conditions: EOL1, 12 h; how it was run: as §1
EOL1 [24] = test: Reduction in Flt3 protein level in human EOL-1 cells at 10 uM after 48 hrs by Western blot analysis; format: functional; conditions: EOL1, 48 h; how it was run: as §1
EOL1 [25] = test: Reduction in Flt3 protein level in human EOL-1 cells at 10 uM after 24 hrs by Western blot analysis; format: functional; conditions: EOL1, 24 h; how it was run: as §1

O=C(/C=C/c1ccc(O)cc1)CC(=O)/C=C/c1ccc(O)cc1 [BISDEMETHOXYCURCUMIN]
inhibition at 15 µM (EOL1 [1]): 3%
inhibition at 15 µM (EOL1 [2]): 26%
IC50 [3]: 22.3 µM

COc1cc(/C=C/C(=O)CC(=O)/C=C/c2ccc(O)c(OC)c2)ccc1O [CURCUMIN]
inhibition (EOL1 [4]): Dose-dependent effect
inhibition at 5 µM (EOL1 [5]): 82%
inhibition at 3 µM (EOL1 [6]): 13%
inhibition at 3 µM (EOL1 [7]): 17%
inhibition at 4 µM (EOL1 [8]): 37%
Activity [9]: 75%
Activity [10]: 58%
inhibition at 4 µM (EOL1 [11]): 12%
Activity [12]: 17%
IC50 [3]: 6.7 µM
inhibition at 4 µM (EOL1 [13]): 44%
inhibition at 4 µM (EOL1 [14]): 33%
Activity [15]: 58%
Activity [16]: Dose-dependent effect
Activity [17]: 71%
inhibition at 5 µM (EOL1 [18]): 70%
Activity [19]: 54%
Activity [20]: 66%
inhibition (EOL1 [21]): Dose-dependent effect
Activity [22]: 25%

COc1cc(/C=C/C(O)=C/C(=O)/C=C/c2ccc(O)cc2)ccc1O [DEMETHOXYCURCUMIN]
inhibition at 10 µM (EOL1 [23]): 4%
inhibition at 10 µM (EOL1 [24]): 46%
IC50 [3]: 15.6 µM
inhibition at 10 µM (EOL1 [25]): 32%
